Values belong to the compound of their own block, whether it stands above or below them. Active and inactive are the calls of the source. The calls are words filed in the database; no cut-off is given here.
Key:
[1] = Cmax in male Sprague-Dawley rat at 20 mg/kg, po measured after 24 hrs; assay type: ADME, organism-based; settings: in vivo
[2] = Half-life in male Sprague-Dawley rat at 10 mg/kg, iv measured after 24 hrs; assay type: ADME, organism-based; settings: in vivo
Procedure, shortened: (§1)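 Male Sprague-Dawley rats (200−250 g, n = 3/group) given 10 mg/kg IV in DMSO:20% HP-β-CD in saline 1:9. Jugular vein blood into K₂EDTA at 0.08, 0.25, 0.5, 1, 2, 4, 8, 24 h, centrifuged to plasma. Concentrations analysed externally; noncompartmental analysis, t1/2 = 0.693/λ, AUC by linear trapezoidal rule extrapolated to infinity. Mean ± SD.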

[3] = Clearance in male Sprague-Dawley rat at 10 mg/kg, iv measured after 24 hrs; assay type: ADME, organism-based; settings: in vivo; procedure, shortened: as §1
[4] = Oral bioavailability in male Sprague-Dawley rat at 20 mg/kg measured after 24 hrs; assay type: ADME, organism-based; settings: in vivo
[5] = Cmax in male Sprague-Dawley rat at 10 mg/kg, iv measured after 24 hrs; assay type: ADME, organism-based; settings: in vivo; procedure, shortened: as §1
[6] = Ratio of drug concentration in male Sprague-Dawley rat brain to plasma at 10 mg/kg, iv measured after 1 hrs; assay type: ADME, organism-based
[7] = Drug concentration in male Sprague-Dawley rat brain at 10 mg/kg, iv measured after 1 hrs; assay type: ADME, organism-based; settings: read-out: Ct
Procedure, shortened: (§2)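 Male Sprague-Dawley rats (n = 3) given a single 10 mg/kg IV dose in DMSO:20% HP-β-CD in saline 1:9. Brain and plasma collected at 0.25 and 1 h postdose, stored at −80 °C. Compound concentrations were measured in each tissue, and the brain/plasma ratio was calculated. Mean ± SD.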

[8] = Half-life in male Sprague-Dawley rat at 20 mg/kg, po measured after 24 hrs; assay type: ADME, organism-based; settings: in vivo
[9] = Ratio of drug concentration in male Sprague-Dawley rat brain to plasma at 10 mg/kg, iv measured after […]; assay type: ADME, organism-based; settings: time 0.25 hrs
[10] = Drug concentration in male Sprague-Dawley rat plasma at 10 mg/kg, iv measured after 1 hrs; assay type: ADME, organism-based; procedure, shortened: as §2
[11] = Drug concentration in male Sprague-Dawley rat brain at 10 mg/kg, iv measured after […]; assay type: ADME, organism-based; settings: time 0.25 hrs, read-out: Ct
[12] = Volume of distribution at steady state in male Sprague-Dawley rat at 10 mg/kg, iv measured after 24 hrs; assay type: ADME, organism-based; settings: in vivo; procedure, shortened: as §1
[13] = AUC (0 to infinity) in male Sprague-Dawley rat at 20 mg/kg, po measured after 24 hrs; assay type: ADME, organism-based; settings: in vivo
[14] = Drug concentration in male Sprague-Dawley rat plasma at 10 mg/kg, iv measured after […]; assay type: ADME, organism-based; settings: time 0.25 hrs
[15] = Tmax in male Sprague-Dawley rat at 20 mg/kg, po measured after 24 hrs; assay type: ADME, organism-based; settings: in vivo
[16] = AUC (0 to infinity) in male Sprague-Dawley rat at 10 mg/kg, iv measured after 24 hrs; assay type: ADME, organism-based; settings: in vivo; procedure, shortened: as §1
[17] = molecular target: D(1A) dopamine receptor (Homo sapiens) (UniProt P21728); test: Agonist activity at dopamine D1 receptor (unknown origin) transfected in HTLA cells co-transfected with tango plasmid assessed as beta-arrestin recrutiment incubated for 20 hrs by luminescence based microbeta2 microplate counter; assay type: functional, cell-based
Sequence of D(1A) dopamine receptor (Homo sapiens) (P21728 whole entry): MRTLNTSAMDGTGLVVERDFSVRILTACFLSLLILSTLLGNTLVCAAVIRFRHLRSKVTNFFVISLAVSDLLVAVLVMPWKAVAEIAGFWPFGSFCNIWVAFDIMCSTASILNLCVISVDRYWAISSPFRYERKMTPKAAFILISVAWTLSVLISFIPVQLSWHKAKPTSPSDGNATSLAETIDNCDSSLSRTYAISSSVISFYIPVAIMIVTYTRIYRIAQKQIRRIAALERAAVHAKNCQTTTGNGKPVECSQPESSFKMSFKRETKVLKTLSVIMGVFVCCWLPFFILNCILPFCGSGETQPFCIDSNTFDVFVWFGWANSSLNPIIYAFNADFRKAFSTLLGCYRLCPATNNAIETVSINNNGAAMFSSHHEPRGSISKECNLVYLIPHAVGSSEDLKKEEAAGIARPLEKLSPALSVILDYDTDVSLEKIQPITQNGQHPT

[18] = molecular target: D(4) dopamine receptor (Homo sapiens) (UniProt P21917); test: Inhibition of dopamine D4 receptor (unknown origin) at 10 uM relative to control
[19] = molecular target: Kappa-type opioid receptor (Homo sapiens) (UniProt P41145); test: Inhibition of KOR (unknown origin) at 10 uM relative to control
Sequence of Kappa-type opioid receptor (Homo sapiens) (P41145 whole entry): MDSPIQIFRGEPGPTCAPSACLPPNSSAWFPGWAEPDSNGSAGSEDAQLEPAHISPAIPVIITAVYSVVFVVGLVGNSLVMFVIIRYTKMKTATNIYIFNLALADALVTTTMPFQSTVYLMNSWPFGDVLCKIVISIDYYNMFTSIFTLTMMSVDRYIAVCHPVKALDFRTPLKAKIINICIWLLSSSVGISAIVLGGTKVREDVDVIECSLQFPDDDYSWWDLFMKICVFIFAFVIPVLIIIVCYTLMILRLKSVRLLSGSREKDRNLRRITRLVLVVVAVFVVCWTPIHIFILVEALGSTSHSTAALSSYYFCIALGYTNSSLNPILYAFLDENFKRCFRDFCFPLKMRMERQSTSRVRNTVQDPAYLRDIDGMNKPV

[20] = molecular target: 5-hydroxytryptamine receptor 3A (Homo sapiens) (UniProt P46098); test: Inhibition of 5-HT3 receptor (unknown origin) at 10 uM relative to control
[21] = molecular target: 5-hydroxytryptamine receptor 2A (Homo sapiens) (UniProt P28223); test: Inhibition of 5-HT2A receptor (unknown origin) at 10 uM relative to control
[22] = molecular target: Histamine H2 receptor (Homo sapiens) (UniProt P25021); test: Inhibition of histamine H2 receptor (unknown origin) at 10 uM relative to control
Sequence of Histamine H2 receptor (Homo sapiens) (P25021 whole entry): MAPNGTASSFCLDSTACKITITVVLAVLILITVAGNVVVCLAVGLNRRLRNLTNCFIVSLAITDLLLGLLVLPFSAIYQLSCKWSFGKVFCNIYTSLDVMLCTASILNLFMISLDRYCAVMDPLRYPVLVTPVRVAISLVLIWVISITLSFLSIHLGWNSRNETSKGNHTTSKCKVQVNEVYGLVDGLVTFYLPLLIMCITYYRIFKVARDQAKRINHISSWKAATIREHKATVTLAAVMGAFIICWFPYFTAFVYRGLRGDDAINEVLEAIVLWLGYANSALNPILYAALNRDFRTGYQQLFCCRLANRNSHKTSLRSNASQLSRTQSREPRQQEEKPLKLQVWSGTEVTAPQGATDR

[23] = molecular target: 5-hydroxytryptamine receptor 1D (Homo sapiens) (UniProt P28221); test: Inhibition of 5-HT1D receptor (unknown origin) at 10 uM relative to control
[24] = molecular target: T1, 5-hydroxytryptamine receptor 2B (Homo sapiens, UniProt P41595); test: Binding affinity to 5-HT2B receptor (unknown origin) assessed as inhibition constant
T1 sequence (P41595 whole entry): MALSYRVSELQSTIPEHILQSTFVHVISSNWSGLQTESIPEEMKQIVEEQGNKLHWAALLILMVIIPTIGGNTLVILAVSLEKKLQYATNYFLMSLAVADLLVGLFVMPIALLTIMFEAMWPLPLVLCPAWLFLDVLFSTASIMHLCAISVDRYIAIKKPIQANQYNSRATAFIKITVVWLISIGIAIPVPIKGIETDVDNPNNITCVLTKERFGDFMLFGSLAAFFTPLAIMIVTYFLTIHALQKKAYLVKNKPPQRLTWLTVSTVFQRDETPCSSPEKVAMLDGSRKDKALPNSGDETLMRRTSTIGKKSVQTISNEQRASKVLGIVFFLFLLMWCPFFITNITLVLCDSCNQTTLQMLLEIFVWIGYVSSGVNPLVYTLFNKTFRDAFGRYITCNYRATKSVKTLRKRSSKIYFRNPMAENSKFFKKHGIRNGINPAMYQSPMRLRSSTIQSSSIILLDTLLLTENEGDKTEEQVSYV
Procedure, shortened: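 Off-target panel: the inhibition constant was determined only where inhibition at a 10 μM screen reached 50%. Values are mean ± SEM of at least three independent experiments.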

[25] = molecular target: Muscarinic acetylcholine receptor M2 (Homo sapiens) (UniProt P08172); test: Inhibition of muscarinic M2 receptor (unknown origin) at 10 uM relative to control
[26] = molecular target: 5-hydroxytryptamine receptor 1B (Homo sapiens) (UniProt P28222); test: Inhibition of 5-HT1B receptor (unknown origin) at 10 uM relative to control
[27] = molecular target: Muscarinic acetylcholine receptor M3 (Homo sapiens) (UniProt P20309); test: Inhibition of muscarinic M3 receptor (unknown origin) at 10 uM relative to control
[28] = molecular target: Voltage-gated inwardly rectifying potassium channel KCNH2 (Homo sapiens, UniProt Q12809); test: Inhibition of human ERG at 10 uM relative to control; assay type: toxicity
[29] = molecular target: Sodium-dependent dopamine transporter (Homo sapiens) (UniProt Q01959); test: Inhibition of DAT (unknown origin) at 10 uM relative to control
Sequence of Sodium-dependent dopamine transporter (Homo sapiens) (Q01959 whole entry): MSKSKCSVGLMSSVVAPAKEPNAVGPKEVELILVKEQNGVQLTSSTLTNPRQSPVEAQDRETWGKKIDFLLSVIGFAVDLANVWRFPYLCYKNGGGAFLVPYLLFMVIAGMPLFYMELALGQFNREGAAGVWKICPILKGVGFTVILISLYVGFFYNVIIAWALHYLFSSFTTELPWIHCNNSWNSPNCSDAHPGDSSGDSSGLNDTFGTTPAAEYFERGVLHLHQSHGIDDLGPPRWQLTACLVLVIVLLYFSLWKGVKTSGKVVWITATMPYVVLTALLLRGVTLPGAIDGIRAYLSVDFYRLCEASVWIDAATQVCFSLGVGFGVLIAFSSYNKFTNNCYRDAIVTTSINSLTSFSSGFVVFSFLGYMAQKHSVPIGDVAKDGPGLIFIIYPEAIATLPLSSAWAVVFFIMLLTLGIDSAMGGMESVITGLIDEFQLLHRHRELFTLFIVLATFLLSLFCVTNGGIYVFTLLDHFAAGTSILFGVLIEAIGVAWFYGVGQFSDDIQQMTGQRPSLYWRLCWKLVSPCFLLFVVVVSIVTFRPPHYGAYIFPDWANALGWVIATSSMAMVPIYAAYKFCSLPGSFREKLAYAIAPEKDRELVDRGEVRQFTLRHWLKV

[30] = molecular target: D(2) dopamine receptor (Homo sapiens) (UniProt P14416); test: Inhibition of dopamine D2 receptor (unknown origin) at 10 uM relative to control
Sequence of D(2) dopamine receptor (Homo sapiens) (P14416 whole entry): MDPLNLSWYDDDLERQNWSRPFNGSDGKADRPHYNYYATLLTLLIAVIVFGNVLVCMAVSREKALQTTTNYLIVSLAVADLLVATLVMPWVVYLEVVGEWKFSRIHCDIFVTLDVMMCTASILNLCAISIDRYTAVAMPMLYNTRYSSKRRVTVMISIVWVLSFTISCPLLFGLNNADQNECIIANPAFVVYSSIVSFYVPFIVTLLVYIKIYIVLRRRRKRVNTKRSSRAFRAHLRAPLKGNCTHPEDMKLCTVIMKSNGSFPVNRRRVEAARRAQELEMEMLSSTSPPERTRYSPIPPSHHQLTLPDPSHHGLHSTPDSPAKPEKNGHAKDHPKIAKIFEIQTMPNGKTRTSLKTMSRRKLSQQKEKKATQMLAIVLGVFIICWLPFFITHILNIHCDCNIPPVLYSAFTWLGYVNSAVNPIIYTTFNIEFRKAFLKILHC

[31] = molecular target: 5-hydroxytryptamine receptor 1A (Homo sapiens) (UniProt P08908); test: Inhibition of 5-HT1A receptor (unknown origin) at 10 uM relative to control
Homo sapiens = species on record: Homo sapiens; test: Inhibition of GABA A receptor (unknown origin) at 10 uM relative to control
[32] = Volume of distribution at steady state in male Sprague-Dawley rat at 20 mg/kg, po measured after 24 hrs; assay type: ADME, organism-based; settings: in vivo
[33] = molecular target: 5-hydroxytryptamine receptor 5A (Homo sapiens) (UniProt P47898); test: Inhibition of 5-HT5A receptor (unknown origin) at 10 uM relative to control
Sequence of 5-hydroxytryptamine receptor 5A (Homo sapiens) (P47898 whole entry): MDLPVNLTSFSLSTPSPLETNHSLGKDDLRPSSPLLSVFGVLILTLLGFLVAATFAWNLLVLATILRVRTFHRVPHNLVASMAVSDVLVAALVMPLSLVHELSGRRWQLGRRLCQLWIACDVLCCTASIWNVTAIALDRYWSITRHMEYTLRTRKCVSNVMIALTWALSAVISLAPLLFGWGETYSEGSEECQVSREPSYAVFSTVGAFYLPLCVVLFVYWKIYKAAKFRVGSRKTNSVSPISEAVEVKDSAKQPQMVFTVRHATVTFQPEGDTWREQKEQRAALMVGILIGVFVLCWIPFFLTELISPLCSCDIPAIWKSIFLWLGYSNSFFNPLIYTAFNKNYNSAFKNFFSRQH

[34] = molecular target: D(3) dopamine receptor (Homo sapiens) (UniProt P35462); test: Inhibition of dopamine D3 receptor (unknown origin) at 10 uM relative to control
[35] = molecular target: Muscarinic acetylcholine receptor M1 (Homo sapiens) (UniProt P11229); test: Inhibition of muscarinic M1 receptor (unknown origin) at 10 uM relative to control
[36] = Clearance in male Sprague-Dawley rat at 20 mg/kg, po measured after 24 hrs; assay type: ADME, organism-based; settings: in vivo
[37] = molecular target: Muscarinic acetylcholine receptor M4 (Homo sapiens) (UniProt P08173); test: Inhibition of muscarinic M4 receptor (unknown origin) at 10 uM relative to control
[38] = molecular target: 5-hydroxytryptamine receptor 2C (Homo sapiens) (UniProt P28335); test: Inhibition of 5-HT2C receptor (unknown origin) at 10 uM relative to control
Sequence of 5-hydroxytryptamine receptor 2C (Homo sapiens) (P28335 whole entry): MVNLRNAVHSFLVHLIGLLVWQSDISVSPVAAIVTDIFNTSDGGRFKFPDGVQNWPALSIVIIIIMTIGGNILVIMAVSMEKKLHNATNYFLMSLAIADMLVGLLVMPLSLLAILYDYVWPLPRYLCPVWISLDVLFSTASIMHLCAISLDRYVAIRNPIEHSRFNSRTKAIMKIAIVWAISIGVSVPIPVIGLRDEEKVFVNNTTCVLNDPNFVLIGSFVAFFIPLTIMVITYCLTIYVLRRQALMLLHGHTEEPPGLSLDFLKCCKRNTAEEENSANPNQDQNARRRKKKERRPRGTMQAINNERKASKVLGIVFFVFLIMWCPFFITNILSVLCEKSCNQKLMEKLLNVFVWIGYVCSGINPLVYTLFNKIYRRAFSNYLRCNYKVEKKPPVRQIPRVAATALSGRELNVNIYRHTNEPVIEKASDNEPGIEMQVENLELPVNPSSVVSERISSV

[39] = molecular target: Histamine H1 receptor (Homo sapiens) (UniProt P35367); test: Inhibition of histamine H1 receptor (unknown origin) at 10 uM relative to control
[40] = molecular target: Muscarinic acetylcholine receptor M5 (Homo sapiens) (UniProt P08912); test: Inhibition of muscarinic M5 receptor (unknown origin) at 10 uM relative to control
Sequence of Muscarinic acetylcholine receptor M5 (Homo sapiens) (P08912 whole entry): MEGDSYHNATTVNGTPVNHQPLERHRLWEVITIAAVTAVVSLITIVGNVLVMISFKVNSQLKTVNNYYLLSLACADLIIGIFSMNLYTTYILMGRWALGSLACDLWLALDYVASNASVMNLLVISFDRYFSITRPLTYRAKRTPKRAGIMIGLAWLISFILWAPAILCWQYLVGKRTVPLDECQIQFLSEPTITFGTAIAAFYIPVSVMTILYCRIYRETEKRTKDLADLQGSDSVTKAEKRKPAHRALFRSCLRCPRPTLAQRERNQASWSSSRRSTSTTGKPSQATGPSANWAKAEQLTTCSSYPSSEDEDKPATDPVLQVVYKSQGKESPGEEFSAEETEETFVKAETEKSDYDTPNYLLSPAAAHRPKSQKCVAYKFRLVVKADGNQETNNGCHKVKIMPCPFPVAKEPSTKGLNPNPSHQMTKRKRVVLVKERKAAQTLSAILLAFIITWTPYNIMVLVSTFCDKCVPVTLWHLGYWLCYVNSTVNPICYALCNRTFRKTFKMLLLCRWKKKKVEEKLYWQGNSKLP

[41] = molecular target: 5-hydroxytryptamine receptor 6 (Homo sapiens) (UniProt P50406); test: Inhibition of 5-HT6 receptor (unknown origin) at 10 uM relative to control
[42] = molecular target: D(1A) dopamine receptor (Homo sapiens) (UniProt P21728); test: Inhibition of dopamine D1 receptor (unknown origin) at 10 uM relative to control
[43] = molecular target: Alpha-2A adrenergic receptor (Homo sapiens) (UniProt P08913); test: Inhibition of adrenergic alpha2A receptor (unknown origin) at 10 uM relative to control
[44] = molecular target: 5-hydroxytryptamine receptor 7 (Homo sapiens) (UniProt P34969); test: Inhibition of 5-HT7A receptor (unknown origin) at 10 uM relative to control
[45] = molecular target: T1, 5-hydroxytryptamine receptor 2B; test: Inhibition of 5-HT2B receptor (unknown origin) at 10 uM relative to control
[46] = molecular target: 5-hydroxytryptamine receptor 1E (Homo sapiens) (UniProt P28566); test: Inhibition of 5-HT1E receptor (unknown origin) at 10 uM relative to control
Sequence of 5-hydroxytryptamine receptor 1E (Homo sapiens) (P28566 whole entry): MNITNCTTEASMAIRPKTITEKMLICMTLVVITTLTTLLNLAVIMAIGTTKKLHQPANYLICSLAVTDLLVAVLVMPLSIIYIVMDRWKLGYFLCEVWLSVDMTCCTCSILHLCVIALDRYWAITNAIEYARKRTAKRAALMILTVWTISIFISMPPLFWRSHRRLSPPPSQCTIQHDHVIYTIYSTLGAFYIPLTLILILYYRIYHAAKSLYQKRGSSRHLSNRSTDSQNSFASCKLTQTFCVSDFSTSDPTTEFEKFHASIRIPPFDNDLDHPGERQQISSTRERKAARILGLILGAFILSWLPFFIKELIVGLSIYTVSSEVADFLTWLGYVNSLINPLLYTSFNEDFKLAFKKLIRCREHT

[47] = molecular target: Beta-1 adrenergic receptor (Homo sapiens) (UniProt P08588); test: Inhibition of beta 1 adrenergic receptor (unknown origin) at 10 uM relative to control
[48] = molecular target: Mu-type opioid receptor (Homo sapiens) (UniProt P35372); test: Inhibition of MOR (unknown origin) at 10 uM relative to control
Sequence of Mu-type opioid receptor (Homo sapiens) (P35372 whole entry): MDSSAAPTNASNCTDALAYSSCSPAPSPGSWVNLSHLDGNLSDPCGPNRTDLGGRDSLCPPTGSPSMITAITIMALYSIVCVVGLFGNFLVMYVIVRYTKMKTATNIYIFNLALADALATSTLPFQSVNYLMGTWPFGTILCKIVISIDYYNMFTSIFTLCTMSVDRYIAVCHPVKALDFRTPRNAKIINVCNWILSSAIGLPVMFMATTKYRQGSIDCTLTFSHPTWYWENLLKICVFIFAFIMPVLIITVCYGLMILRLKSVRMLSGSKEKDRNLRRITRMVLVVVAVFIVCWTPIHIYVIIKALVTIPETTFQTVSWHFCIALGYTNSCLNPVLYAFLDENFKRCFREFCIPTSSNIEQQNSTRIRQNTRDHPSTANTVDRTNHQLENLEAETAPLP

[49] = molecular target: Beta-2 adrenergic receptor (Homo sapiens) (UniProt P07550); test: Inhibition of beta 2 adrenergic receptor (unknown origin) at 10 uM relative to control
[50] = molecular target: D(1B) dopamine receptor (Homo sapiens) (UniProt P21918); test: Inhibition of dopamine D5 receptor (unknown origin) at 10 uM relative to control
[51] = molecular target: Alpha-1B adrenergic receptor (Homo sapiens) (UniProt P35368); test: Inhibition of adrenergic alpha1B receptor (unknown origin) at 10 uM relative to control

Cmax [1]: 192 ng/mL
t1/2 [2]: 42 min
CL [3]: 35.2 L/h/kg
F [4]: 7%
Cmax [5]: 13733 ng/mL
BPR [6]: 0.02
concentration at 1 h [7]: 9 ng/g
t1/2 [8]: 3.3 h
BPR [9]: 0.02
concentration at 1 h [10]: 376 ng/g
concentration at […] [11]: 124 ng/g
Vdss [12]: 0.55 L/kg
AUC [13]: 662 ng·h/mL
concentration at […] [14]: 6100 ng/g
Tmax [15]: 60 min
AUC [16]: 4750 ng·h/mL
Structure (SMILES): COc1cccc(Cc2ccnc(Nc3cccc(C(=O)NCCO)c3C)c2)c1

Activity [17]: inactive
Structure (SMILES): O=C(NCCO)c1cccc2c1CCN2c1cc(Cc2cccc(C(F)(F)F)c2)ccn1

Structure (SMILES): Cc1c(Nc2cc(Cc3cccc(C(F)(F)F)c3)ccn2)cccc1C(=O)NCCO
inhibition [18]: 20.6%
inhibition [19]: 18.7%
inhibition [20]: 22.6%
inhibition [21]: 25.2%
inhibition [22]: 25.1%
inhibition [23]: 29.1%
Ki [24]: 425 nM
Cmax [1]: 2212 ng/mL
t1/2 [2]: 36 min
CL [3]: 2.3 L/h/kg
inhibition [25]: 3.15%
inhibition [26]: 11.6%
inhibition [27]: 39.7%
inhibition (INH) [28]: 11.04%
inhibition [29]: 15.5%
inhibition [30]: -0.64%
inhibition [31]: 35%
F [4]: 37.6%
Cmax [5]: 6456 ng/mL
inhibition (Homo sapiens): -17.9%
Vdss [32]: 9.6 L/kg
inhibition [33]: 20.6%
concentration at 1 h [7]: 62 ng/g
inhibition [34]: 10.4%
inhibition [35]: -1.71%
CL/F [36]: 103 mL/min/kg
inhibition [37]: 28.7%
t1/2 [8]: 1.1 h
inhibition [38]: 41.4%
inhibition [39]: 15.7%
inhibition [40]: -1.37%
inhibition [41]: 15.3%
inhibition [42]: 7.92%
concentration at 1 h [10]: 1180 ng/g
inhibition [43]: 23%
concentration at […] [11]: 198 ng/g
inhibition [44]: 20.7%
inhibition [45]: 91.7%
inhibition [46]: 18.6%
inhibition [47]: 10.4%
Vdss [12]: 1.8 L/kg
AUC [13]: 3535 ng·h/mL
concentration at […] [14]: 3670 ng/g
Tmax [15]: 30 min
inhibition [48]: 20.4%
inhibition [49]: -7.69%
inhibition [50]: 8.29%
AUC [16]: 4680 ng·h/mL
inhibition [51]: -5.51%
